Sampled rows, rich in hits. Any-hit rate of the full collection: about 2.3%.
TAAR1 antagonist – human TAAR1 antagonists, primary screen, Fluo-8 calcium fluorescence, CHO RD-HGA16 cells. Trace amine-associated receptor 1 (Homo sapiens), Q96RJ0. actives 1.5% (n = 360,000). inhibition, % at 3 µM. antagonist;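 active = inhibition above a per-plate cutoff, the mean inhibition of test compounds on that plate plus 3 SD, cut at about 49% in these data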;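 also: 0% = DMSO plus EC80 beta-PEA response and 100% = DMSO alone without agonist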
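System: RD-HGA16 CHO cells with stable hTAAR1 and Gα16 | Probe or stimulus: EC80 β-phenethylamine stimulus | Dosing: 3 µM, single point | Times: Dye loading 75 min at 37 °C, then 30 min room temperature | Measured by: Fluo-8 calcium-sensitive fluorescence | Read-out basis: % inhibition of agonist calcium response | Replicates: n of 1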
V1aR counter – agonists of human V1a receptor, primary screen, counter-screen for OXTR agonist project, fluorescence, CHO-V1R cells; Vasopressin V1a receptor (Homo sapiens), P37288; Fluo-8 calcium fluorescence, agonist mode; 0% DMSO, 100% 3 nM vasopressin; activation, % at 3 µM; actives 0.25% (n = 320,000); AID 2797, 2010;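 active = activation above the mean activation of all tested compounds plus 3 SD, per screening run, cut at about 20% in these data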;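 also: signal is peak over basal fluorescence ratio across a 100 second FLIPR read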
OXTR potentiate – human OXTR potentiators, primary screen, fluorescence, CHO-OTR cells, Fluo-8 calcium; Oxytocin receptor (Homo sapiens), P30559; Fluo-8 calcium fluorescence, potentiator mode; 0% = oxytocin EC15, 100% = EC100; activation, % at 3 µM; actives 0.061% (n = 320,000); AID 2445, 2010;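 active = activation above that plate's cutoff, the mean activation of tested compounds plus 3 SD, cut at about 6.6% in these data, passing the limit was not always enough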;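 also: 100% uses oxytocin at 75 nM as the full agonist control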
Target sequence (P30559 whole entry, looked up): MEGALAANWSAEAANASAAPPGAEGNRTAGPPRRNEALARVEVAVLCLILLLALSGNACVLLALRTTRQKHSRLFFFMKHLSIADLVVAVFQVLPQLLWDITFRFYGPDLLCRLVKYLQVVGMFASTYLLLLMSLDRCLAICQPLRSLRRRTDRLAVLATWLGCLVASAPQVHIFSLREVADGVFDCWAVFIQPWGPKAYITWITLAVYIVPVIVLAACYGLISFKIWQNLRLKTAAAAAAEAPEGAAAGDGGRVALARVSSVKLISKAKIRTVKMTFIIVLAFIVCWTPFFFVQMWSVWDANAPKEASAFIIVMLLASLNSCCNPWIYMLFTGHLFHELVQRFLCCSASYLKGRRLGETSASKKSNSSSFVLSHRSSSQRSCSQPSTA
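Material: CHO-OTR cells, human receptor; compound dosing: single dose, 3.0 µM nominal final compound concentration; schedule: 6 min compound pre-incubation at room temperature, 100 s kinetic read; measured by: kinetic Fluo-8 calcium fluorescence; read-out basis: % activation vs EC15 and EC100 oxytocin; controls: EC15 oxytocin alone as 0%, 75 nM oxytocin as 100%; replicates: singlicate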
OXTR ag – human OXTR agonists, primary screen, fluorescence, CHO-OTR cells, Fluo-8 calcium | Fluo-8 calcium fluorescence; normalized: DMSO 0%, oxytocin 100% | activation, % at 3 µM | actives 0.32% (n = 320,000) | AID 2435, 2010;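 active = activation above the mean of all tested compounds plus 3 SD, cutoff set per screening run, cut at about 20% in these data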;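 also: peak over basal fluorescence ratio from a 100 s FLIPR kinetic read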
TAAR1 ag – human TAAR1 agonists, primary screen, Fluo-8 calcium fluorescence, CHO RD-HGA16 cells | Trace amine-associated receptor 1 (Homo sapiens), Q96RJ0 | vehicle wells 0%, saturating PEA agonist 100% | activation, % at 3 µM | actives 0.99% (n = 360,000) | AID 624467, 2012;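 active = activation above the mean activation of all test compounds in the run plus 3 SD, cut at about 38% in these data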
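Test system: RD-HGA16 (CHO) cells co-expressing Gα16 and hTAAR1 | Doses: Single dose, 3 µM | Schedule: 17-24 h seeding, 75 min 37 °C dye, 30 min RT | Evaluation: % activation from peak over basal fluorescence ratio, DMSO-to-PEA scaled | Technique: Kinetic Fluo-8 calcium fluorescence | Benchmarks: Low control DMSO, high control PEA (EC100)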
An asterisk follows results filed as active; . = no result shown.

SMILES	TAAR1 antagonist	V1aR counter	OXTR potentiate	OXTR ag	TAAR1 ag
Cc1cccc(NS(=O)(=O)c2ccc(C(=O)NCC(c3ccccc3)N(C)C)cc2)c1C (stereo not drawn)	28	.	.	.	43*
COc1cc(NC(=O)CSc2nc(C3CC3)nc3ccccc23)cc(OC)c1	12	0	-3	0	-2
COc1ccccc1-c1nc2c(c(SCC(=O)N3CCCCC3)n1)Cc1c(CO)cnc(C)c1O2	54*	3	-6	0	10
COc1ccc(N2CCN(C(=O)c3ccc(C)c(NC(=O)C4=C(C)OCCS4)c3)CC2)cc1	-2	5	-4	3	3
CC1=C(C(=O)OCC2CCCO2)C(c2ccc(Cl)cc2)NC(=O)N1 (stereo not drawn)	4	1	-2	1	1
COCCNC(=O)C(c1cccs1)N(CCc1ccccc1)C(=O)Cn1nnc2ccccc21 (stereo not drawn)	5	0	-11	-1	40*
CC(Nc1nc(N2CCNCC2)nc2ccccc12)c1ccccc1 (stereo not drawn)	39	0	-7	0	39*
O=C(Cc1ccc(Br)cc1)Nc1ccc(S(=O)(=O)N2CCCC2)cc1	6	8	-6	8	38*
COc1ccccc1-c1cccc(-c2nc(C(=O)Nc3nccs3)cc3c2[C@@H](CCO)N(C(C)=O)C3)c1	54*	.	.	.	20
CCCc1ccc(OCc2ccc(C(=O)N3CCN(c4ccccn4)CC3)o2)c(OC)c1	51*	4	-11	4	9
O=C(NCc1ccccc1F)c1ccc2c(c1)OCCO2	12	0	-5	-1	0
CC(=O)c1cccc(S(=O)(=O)N2CCC(C(=O)Nc3cccc(C(=O)NC4CC4)c3)CC2)c1	9	1	5	1	15
Cc1cc(Cl)c(OCCCNCc2ccccc2)c(Br)c1	0	10	-7	15	44*
COc1ccc(NS(=O)(=O)c2ccc(NC(=S)NC(=O)C(C)C)cc2)cc1	20	24*	-22	20*	77*
Cc1ccc(NC(=O)COC(=O)c2cccc(N3C(=O)c4ccccc4C3=O)c2)cc1	0	1	0	0	5
CCn1cnc2c(Nc3cc(F)cc(F)c3)nc(C#N)nc21	-6	-1	-5	0	11
COC(=O)c1cc(NC(=O)Nc2ccccc2)ccc1Cl	54*	13	-13	14	26
O=C(NNC(=O)c1ccc(Cl)c(Cl)c1)c1ccncc1	5	-1	-5	0	0
COC(=O)c1cccc(NC(=O)Nc2ccc(Cl)c(Cl)c2)c1	31	11	-13	17	21
C=CCn1cc(/C=C/c2cc[n+](C)cc2)c2ccccc21	12	6	0	3	1
CCN(CC)c1ccc2cc(C=O)c(=O)oc2c1	36	88*	-24	110*	73*
C=CC[C@@H](CC(=O)N(CCO)Cc1ccccc1)C(=O)N[C@H](COC(=O)[C@@H](CC=C)CC(=O)OC(C)(C)C)Cc1c[nH]c2ccccc12	60*	1	-8	-2	12
CCn1cc(C(=O)Nc2cccc(C)c2)c(=O)c2ccc(C)nc21	.	0	-9	0	.
O=C(CNS(=O)(=O)c1ccc(Br)cc1)N1CCN(Cc2ccccc2)CC1	2	0	-9	-1	2
O=C1COc2ccc(S(=O)(=O)N3CCN(c4ccccc4)CC3)cc2N1	-14	4	-6	3	1
NC(=O)CCc1c[nH]c2ccccc12	7	1	-4	2	3
Cc1ccc(CNc2nc(NCc3ccccc3)nc3ccsc23)c(C)c1	54*	.	.	.	37
Cc1c(C(=O)Nc2ccccc2)sc2nc(-c3ccccc3)cn12	51*	9	-19	9	23

Screening data as filed in PubChem.
